This is a sample that favours compounds with a hit; in the whole collection about 3.3% have one here.
STAT3 activator: IL-6 driven STAT3 reporter potentiators, primary screen, U3A cells, luciferase, luminescence, MLSCN library | AID 871, 2007 | 190,000 compounds, 0.91% hits | activation (% of control), % at 5.6 µM | IL-6 STAT3-luciferase reporter; 100% = signal with IL-6 EC80 alone;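 active = activation above the screen-wide mean of compound activation plus 3 SD, cut at about 130% in these data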;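 note: 0% = background luminescence of wells with medium and substrate only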
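System – human U3A cells carrying STAT3-luciferase construct · Probe or stimulus – Interleukin-6, 33 ng/mL · Schedule – compound 1 h, then IL-6 6 h at 37 °C · Signal – luminescence from STAT3-driven luciferase reporter · Evaluation – percent of IL-6-only median luminescence · Benchmarks – IL-6-only high control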
ABCB6 inh MLPCN: ABCB6 transporter inhibitors, primary screen, K562-ABCB6 cells, flow cytometry, MLPCN library. fluorescence ratio to DMSO, % at 10 µM. ATP-binding cassette sub-family B member 6 (Homo sapiens), Q9NP58. K562-ABCB6 porphyrin accumulation, 1 h; active compounds read low. 360,000 compounds, 0.19% hits;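 active = fluorescence ratio to DMSO below 75%, the collection mean minus 3 SD; inconclusive = too few cells collected in the well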;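 note: signal is porphyrin accumulated inside mitochondria; 100% equals median channel fluorescence of DMSO control wells; lower ratio means ABCB6 inhibition with less porphyrin fluorescence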
AHR act: AHR activators, primary screen, cell-based, luminescence, luciferase reporter, human | Aryl hydrocarbon receptor (Homo sapiens), P35869 | AHR-responsive luciferase reporter cells | activation, % at 5 µM | 320,000 compounds, 2.5% hits | AID 2796, 2010; in the data active = activation above about 47%;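 note: 0% = vehicle wells and 100% = reference agonist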
GAA850 FXN act: FXN promoter activators, primary screen, cell-based, luciferase luminescence, HEK293 lucGAA850; HEK293 lucGAA850 FXN promoter luciferase reporter, 24 h; percent of 10 µM SAHA response; activation, % at 6 µM; 360,000 compounds, 0.56% hits; AID 540364, 2011;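 active = activation above the average of all compounds screened plus 3 SD, cutoff fixed separately per campaign, cut at about 7.5% in these data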;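 note: 0% = DMSO wells and 100% = 10 µM SAHA wells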
* hit, by the source's call; ? = inconclusive; . = no result given.

SMILES	STAT3 activator	ABCB6 inh MLPCN	AHR act	GAA850 FXN act
CN(C)c1ccc(Nc2cc(Cl)ncn2)cc1	.	96.0	73.1*	3.9
CC1CCCC(NC(=O)CN2C(=O)c3cccnc3Oc3ccc(Cl)cc32)C1C (stereo not given)	.	98.0	1.1	1.1
CCC1CCCCN1S(=O)(=O)c1ccc(NC(=O)c2nc(S(C)(=O)=O)ncc2Cl)cc1 (stereo not given)	.	62.0*	-2.3	-5.0
COc1ccc(/C(C)=N/Nc2cccc(C(=O)O)c2)cc1OC	111.5	101.0	0.6	4.5
c1ccc(-c2cc3c(nn2)CCc2nonc2-3)cc1	80.1	100.0	57.2*	1.6
NC(=O)c1cc([N+](=O)[O-])ccc1NCc1cccnc1	92.3	95.0	15.5	6.3
CCOc1ccc(-c2nnc3ccc(SCC(=O)Nc4nc5ccccc5s4)nn23)cc1	108.8	100.0	73.3*	-1.8
c1ccc(Cn2nnnc2C(c2cccnc2)N2CCN(c3ccccc3)CC2)cc1 (stereo not given)	97.7	91.0	79.0*	-0.5
CCOC(=O)C1CCCN(C(=O)c2cc3cc(F)ccc3[nH]2)C1 (stereo not given)	.	101.0	50.1*	-0.2
Oc1c(C=Nc2ccccc2Cl)[nH]c2ccccc12	.	99.0	57.4*	3.1
COc1ccc(-c2cc3nc(C)c(C)c(N4CCN(C(=O)c5ccoc5)CC4)n3n2)cc1	.	95.0	.	2.3
CCOc1ccc(CSCCNC(=S)Nc2ccc(OC)cc2)cc1	.	100.0	3.2	-1.5
Cc1ccccc1OCCCCn1cnc2ccccc21	49.9	94.0	-5.0	0.3
CCNC(=O)C1(C)CCCN(C(=O)C2(c3ccc(Cl)cc3)CCCC2)C1 (stereo not given)	.	89.0	.	0.7
CCOC(=O)C1=CCN(S(=O)(=O)c2ccc(C)cc2)C1c1ccc(CC)cc1 (stereo not given)	.	97.0	.	.
CC(C)=CCc1c(O)cc2c(=O)c3ccc(O)cc3oc2c1O	.	95.0	62.5*	1.7
Cc1ccc2nc3n(c(=O)c2c1)-c1cc2ccccc2cc1C(=O)NC3Cc1ccccc1 (stereo not given)	.	91.0	.	-10.7
O=C(CN1C2=NCCN2c2ccccc21)c1ccc2c(c1)OCO2	95.6	98.0	7.2	-1.1
CCCNC(=O)C1CNc2ccccc2O1 (stereo not given)	134.0*	93.0	16.1	-0.2
CNC(=S)N/N=C/c1c2ccccc2c(Cl)c2ccccc12	.	108.0	48.0*	0.9
CCc1ccc(NC(=O)C/C(C)=N/NC(=O)COc2ccc(C)cc2Br)cc1	.	93.0	24.9	2.2
C=CCn1c(O)c(N=NC(=S)Nc2cccc(OC)c2)c2ccccc21	100.4	95.0	61.4*	-1.1
CCOCCOC(=O)c1[nH]c2c(c1C)C(=O)CC(c1ccccc1)C2 (stereo not given)	.	101.0	26.4	1.5
Cc1cc(C(=O)Nc2ccc(F)cc2)c2ccccc2n1	.	99.0	56.2*	2.8
Cc1ccc2c(c1)N=C(c1ccccc1)CC(C(Cl)Cl)=N2	.	117.0	61.8*	-0.1
SMILES	STAT3 activator	ABCB6 inh MLPCN	AHR act	GAA850 FXN act
Cc1noc(C)c1COc1ccc(C(=O)NCCc2ccc(F)cc2)cc1	.	95.0	0.3	0.7
Cc1cccc(CN2CCC(CNC(=O)CCNC(=O)Cn3ccc4ccccc4c3=O)CC2)c1	102.6	88.0	-0.1	1.3
COc1cc(/C=N\NC(=O)c2sc(N)nc2C)cc(OC)c1OC	86.6	110.0	62.3*	3.3
Oc1ccccc1-c1nc2c3ccccc3c3ccccc3c2[nH]1	.	98.0	52.6*	1.1
Cc1ccccc1OCC(=O)N(CC(C)C)c1c(N)n(CC(C)C)c(=O)[nH]c1=O	.	99.0	3.3	0.6
COc1ccc(C(=O)NN(C)c2nc(-c3ccccc3)nnc2C(F)(F)F)cc1	97.8	100.0	-1.4	1.1
O=C(CSc1nc2ccccc2c(=O)n1-c1ccc(F)cc1)Nc1cc(S(=O)(=O)N2CCOCC2)ccc1Cl	104.0	98.0	5.9	-13.1
Nc1ccc2nc(CCCO)[nH]c2c1	.	101.0	3.0	-1.2
CCNC(=S)/N=C(/Nc1ccc(OC)cc1)Nc1nc(C)cc(C)n1	.	102.0	8.3	0.3
Nc1ccc2c(c1)Nc1ccccc1CC2	121.1	123.0	49.8*	1.3
CC(=O)Nc1ccc(C(=O)OCC(=O)N2CCC(Cc3ccccc3)CC2)cc1	.	95.0	0.2	-1.2
O=C(NNC(=O)c1ccc2c(=O)n3c(nc2c1)CCC3)c1ccc(F)cc1	.	97.0	60.0*	0.2
Cc1cc(C(=O)CSc2nc3ccccc3[nH]2)c(C)n1C	83.1	96.0	3.3	-1.6
Cc1ccc(S(=O)(=O)N2CCN(C(=O)CN3C(=O)c4ccc([N+](=O)[O-])cc4C3=O)CC2)cc1C	.	101.0	1.1	-0.1
CCCCNC(=O)CCCCCNS(=O)(=O)c1ccc(Br)cc1	99.7	98.0	1.4	0.2
Cn1c(=O)n(CCc2ccccc2)c(=O)c2c1nc1n2CCCN1CCc1ccccc1	102.1	87.0	82.8*	-4.1
C=CCN1C(=O)C2(OCCO2)c2cc(C)ccc21	.	101.0	0.8	1.3
Cc1nc(NC(=O)COc2ccccc2)sc1C(=O)Nc1ccccc1	105.5	105.0	66.0*	-1.4
CCOC(=O)c1sc(Nc2ccccc2)nc1C	110.3	94.0	21.3	6.4
COc1cc(C(=O)Nc2ccc(C)c(S(=O)(=O)N(C)C)c2)ccc1OCC(=O)N1CCOCC1	.	93.0	1.3	3.9
COc1ccc(-c2nn(-c3ccccc3)cc2C(N)=O)cc1OC	.	97.0	75.0*	3.1
CC(=O)Nc1ccc(-c2cc(NC(C)=O)n(-c3ccccc3)n2)cc1	89.9	100.0	30.6	2.4
COc1ccc(NC(=O)/C(Cl)=C(/Cl)S(=O)Cc2ccc(Cl)cc2)cn1 (stereo not given)	79.3	37.0*	.	-16.8
CC(=O)OCc1nc2ccccc2s1	163.2*	101.0	15.7	0.6
CCCS(=O)(=O)n1nc(-c2ccc(OC)cc2OC)cc1N	96.6	103.0	62.2*	1.4
SMILES	STAT3 activator	ABCB6 inh MLPCN	AHR act	GAA850 FXN act
C/C(=N\Nc1nc2ccccc2[nH]1)c1ccc(N2CCOCC2)cc1	83.8	94.0	76.3*	6.3
O=C1NC[C@@H](Cc2cccc3ccccc23)N(CCCCC2CCCCC2)C1=O	.	99.0	1.5	1.2
Cc1[nH]n(-c2ccccc2)c(=O)c1N=Nc1cccc(Cl)c1	.	98.0	58.2*	0.7
CCOC(=O)c1nc(C)n(-c2cc(OC)c(Cl)cc2Cl)n1	103.9	100.0	5.1	0.2
Clc1ccc(CCNc2nc3ccccc3n3nnnc23)cc1	87.5	97.0	4.5	2.2
CC1NC(=S)N(Cc2ccccc2)C1=O (stereo not given)	.	92.0	-2.1	1.8
O=C(Nc1nccs1)c1ccc(Br)cc1	.	92.0	23.5	0.9
COc1ccc(NC(=O)C(=O)NCCCO)cc1Cl	91.1	105.0	61.6*	0.7
N#C/C(=C(/O)c1ccc([N+](=O)[O-])o1)c1nc2ccccc2[nH]1	.	99.0	6.7	-4.3

Screening results deposited in PubChem by several laboratories.
